# Experimental data taken from ChEMBL document CHEMBL3588765, “Synthesis and molecular docking of 1,2,3-triazole-based sulfonamides as aromatase inhibitors” (Bioorg Med Chem, 2015).
# Experiments:
# [1] = Solubility of the compound in phosphate buffer at pH 7.4 medium; type: physicochemical
# Vero = assay: Cytotoxicity against african green monkey Vero cells after 4 days by green fluorescent protein detection method; type: cell-based; conditions: Chlorocebus sabaeus, 96 h
# Aromatase = target: T1, Aromatase (Homo sapiens, UniProt P11511); assay: Inhibition of CYP19 (unknown origin) using O-benzyl fluorescein benzyl ester substrate preincubated for 10 mins by fluorimetric analysis relative to control
# T1 sequence (P11511 whole entry): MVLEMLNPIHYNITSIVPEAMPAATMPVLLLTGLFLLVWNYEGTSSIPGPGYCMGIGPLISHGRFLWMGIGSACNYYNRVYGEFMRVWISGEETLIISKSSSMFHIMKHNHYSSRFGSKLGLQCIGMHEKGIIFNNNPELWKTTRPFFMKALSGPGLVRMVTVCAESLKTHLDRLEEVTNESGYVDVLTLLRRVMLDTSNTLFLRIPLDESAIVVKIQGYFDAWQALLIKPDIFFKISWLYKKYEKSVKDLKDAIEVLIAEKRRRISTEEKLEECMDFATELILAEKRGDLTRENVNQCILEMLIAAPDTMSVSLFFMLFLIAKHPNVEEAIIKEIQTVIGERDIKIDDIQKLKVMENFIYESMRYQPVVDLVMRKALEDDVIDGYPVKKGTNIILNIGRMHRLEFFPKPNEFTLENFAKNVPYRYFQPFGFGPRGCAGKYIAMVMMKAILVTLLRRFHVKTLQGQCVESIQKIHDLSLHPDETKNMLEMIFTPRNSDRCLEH
# Method in brief: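 CYP19 was assayed with dibenzylfluorescein (DBF) as substrate. DBF is dealkylated by the enzyme and hydrolysed to fluorescein. Cofactor mix was 50 mM phosphate buffer pH 7.4 with an NADPH-generating system (NADP⁺, glucose-6-phosphate, MgCl₂, glucose-6-phosphate dehydrogenase). This mix was preincubated 10 min at 37 °C. Enzyme/substrate mixture (16 pmol/mL CYP19 stock, 0.2 mM DBF stock) and test sample were then added.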
# [2] = Selectivity index, ratio of IC50 for african green monkey Vero cells to IC50 for CYP19 (unknown origin)
# Method in brief: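 Selectivity index was calculated as the IC₅₀ in GFP-Vero cells (4-day fluorescence assay) divided by the IC₅₀ in the DBF-based CYP19 fluorescence assay.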
smiles,measurement,setting,value
O=c1ccc2ccc(OCc3cn(-c4cccc(S(=O)(=O)N5CCc6ccccc6C5)c4)nn3)cc2o1,solubility,[1],Insoluble
same,IC50,Vero,91.5 µg/mL
O=[N+]([O-])c1ccc(OCc2cn(-c3ccc(S(=O)(=O)NCCc4ccccc4)cc3)nn2)cc1,IC50,Aromatase,2.9 µM
same,IC50,Vero,> 50 µg/mL
same,Ratio IC50,[2],>35.96
COc1cc2c(cc1OC)CN(S(=O)(=O)c1ccc(-n3cc(COc4ccc([N+](=O)[O-])cc4)nn3)cc1)CC2,IC50,Aromatase,> 12.5 µM
same,IC50,Vero,> 50 µg/mL
O=c1cc(OCc2cn(-c3ccc(S(=O)(=O)N4CCc5ccccc5C4)cc3)nn2)c2ccccc2o1,IC50,Aromatase,> 12.5 µM
O=S(=O)(NCCc1ccccc1)c1ccc(-n2cc(COc3cccc4ccccc34)nn2)cc1,IC50,Aromatase,3.4 µM
same,IC50,Vero,> 50 µg/mL
same,Ratio IC50,[2],>30.35
COc1cc2c(cc1OC)CN(S(=O)(=O)c1cccc(-n3cc(COc4cc(=O)oc5ccccc45)nn3)c1)CC2,IC50,Aromatase,1.8 µM
same,IC50,Vero,86.3 µg/mL
same,Ratio IC50,[2],48
O=Cc1ccc(OCc2cn(-c3ccc(S(=O)(=O)NCCc4ccccc4)cc3)nn2)cc1,IC50,Aromatase,7.9 µM
same,IC50,Vero,> 50 µg/mL
same,Ratio IC50,[2],>13.68
COc1cc2c(cc1OC)CN(S(=O)(=O)c1ccc(-n3cc(COc4ccccc4C(C)=O)nn3)cc1)CC2,IC50,Aromatase,> 12.5 µM
COc1ccc(CCNS(=O)(=O)c2ccc(-n3cc(-c4ccccc4)nn3)cc2)cc1OC,IC50,Aromatase,4.6 µM
same,IC50,Vero,> 50 µg/mL
same,Ratio IC50,[2],>23.4
O=c1ccc2ccc(OCc3cn(-c4ccc(S(=O)(=O)NCCc5ccccc5)cc4)nn3)cc2o1,IC50,Aromatase,> 12.5 µM
same,IC50,Vero,> 50 µg/mL
O=S(=O)(NCCc1ccccc1)c1ccc(-n2cc(COc3ccc4ccccc4c3)nn2)cc1,IC50,Aromatase,1.3 µM
same,IC50,Vero,> 50 µg/mL
same,Ratio IC50,[2],>79.37
O=S(=O)(NCCc1ccccc1)c1ccc(-n2cc(-c3ccccc3)nn2)cc1,IC50,Aromatase,> 12.5 µM
same,IC50,Vero,> 50 µg/mL
O=c1cc(OCc2cn(-c3cccc(S(=O)(=O)N4CCc5ccccc5C4)c3)nn2)c2ccccc2o1,IC50,Aromatase,> 12.5 µM
same,IC50,Vero,> 50 µg/mL
COc1cc2c(cc1OC)CN(S(=O)(=O)c1cccc(-n3cc(COc4ccc5ccc(=O)oc5c4)nn3)c1)CC2,IC50,Aromatase,0.2 µM
same,IC50,Vero,> 50 µg/mL
same,Ratio IC50,[2],>435.09
Cc1ccccc1OCc1cn(-c2ccc(S(=O)(=O)NCCc3ccccc3)cc2)nn1,IC50,Aromatase,3.4 µM
same,IC50,Vero,> 50 µg/mL
same,Ratio IC50,[2],>32.79
COc1ccc(CCNS(=O)(=O)c2ccc(-n3cc(COc4ccc([N+](=O)[O-])cc4)nn3)cc2)cc1OC,IC50,Aromatase,2.7 µM
same,IC50,Vero,> 50 µg/mL
same,Ratio IC50,[2],>34.32
COc1cc2c(cc1OC)CN(S(=O)(=O)c1ccc(-n3cc(COc4ccccc4C)nn3)cc1)CC2,IC50,Aromatase,> 12.5 µM
same,IC50,Vero,> 50 µg/mL
COC(=O)c1ccccc1OCc1cn(-c2ccc(S(=O)(=O)N3CCc4cc(OC)c(OC)cc4C3)cc2)nn1,IC50,Aromatase,> 12.5 µM
Cc1ccc(OCc2cn(-c3ccc(S(=O)(=O)NCCc4ccccc4)cc3)nn2)cc1,IC50,Aromatase,8 µM
same,IC50,Vero,> 50 µg/mL
same,Ratio IC50,[2],>13.93
COc1cc2c(cc1OC)CN(S(=O)(=O)c1ccc(-n3cc(COc4cc(C=O)ccc4OC)nn3)cc1)CC2,IC50,Aromatase,> 12.5 µM
same,IC50,Vero,> 50 µg/mL
O=c1cc(OCc2cn(-c3ccc(S(=O)(=O)NCCc4ccccc4)cc3)nn2)c2ccccc2o1,IC50,Aromatase,1.8 µM
same,IC50,Vero,> 50 µg/mL
same,Ratio IC50,[2],>55.27
O=S(=O)(NCCc1ccccc1)c1ccc(-n2cc(COc3ccccc3)nn2)cc1,IC50,Aromatase,9.4 µM
same,IC50,Vero,> 50 µg/mL
same,Ratio IC50,[2],>12.24
Cc1c2ccncc2c(C)c2c1[nH]c1ccccc12 [ELLIPTECINE],IC50,Vero,1.94 µg/mL
CC(=O)c1ccccc1OCc1cn(-c2ccc(S(=O)(=O)N3CCc4ccccc4C3)cc2)nn1,IC50,Aromatase,> 12.5 µM
same,IC50,Vero,> 50 µg/mL
